Experimental data of several laboratories.
Target: Protein kinase C epsilon type (PRKCE, Homo sapiens, UniProt Q02156)
Residues used in one study (Q02156 1-737): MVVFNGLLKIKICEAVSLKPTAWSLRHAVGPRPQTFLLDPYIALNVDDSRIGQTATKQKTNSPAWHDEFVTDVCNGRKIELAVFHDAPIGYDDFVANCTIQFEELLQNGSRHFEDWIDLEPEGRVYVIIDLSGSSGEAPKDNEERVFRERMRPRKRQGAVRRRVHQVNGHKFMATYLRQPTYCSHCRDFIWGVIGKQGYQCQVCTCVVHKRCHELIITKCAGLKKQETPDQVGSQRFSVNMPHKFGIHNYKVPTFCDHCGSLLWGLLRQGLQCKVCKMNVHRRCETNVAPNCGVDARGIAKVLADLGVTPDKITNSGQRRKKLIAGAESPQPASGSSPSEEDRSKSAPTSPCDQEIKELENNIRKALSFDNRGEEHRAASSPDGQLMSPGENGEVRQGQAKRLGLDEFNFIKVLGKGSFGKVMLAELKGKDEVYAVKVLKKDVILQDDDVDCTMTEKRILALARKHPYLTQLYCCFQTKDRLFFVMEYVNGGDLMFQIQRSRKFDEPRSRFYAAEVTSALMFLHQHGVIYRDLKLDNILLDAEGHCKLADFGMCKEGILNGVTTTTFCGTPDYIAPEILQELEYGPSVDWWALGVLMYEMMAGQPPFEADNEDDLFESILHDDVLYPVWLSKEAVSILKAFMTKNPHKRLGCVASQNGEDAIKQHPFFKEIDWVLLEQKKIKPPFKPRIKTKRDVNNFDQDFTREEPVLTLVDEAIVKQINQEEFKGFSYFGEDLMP

CCS(=O)(=O)c1cc2cc(C[C@](O)(CC(C)(C)c3ccc(F)cc3C(N)=O)C(F)(F)F)[nH]c2cn1  remaining binding (cell-free assay, competition with immobilised ligand; 1 µM): 96%
F[C@@H]1CCN(c2nccc(-c3cnn4ncccc34)n2)C1  remaining binding (binding; 1 µM): 88%
CNC(=O)[C@@H]1CC[C@@H](n2c(-c3ccc4cnccc4c3)nc3ccc(C(=O)NCc4cccc(C(N)=O)c4)cc32)C1  remaining binding (binding, competition with immobilised ligand; 1 µM): 85%
CCC(=N\O)/C(C)=C/c1ccc(F)cc1  remaining binding (cell-free assay, competition with immobilised ligand; 1 µM): 76%
O=C(c1ccc(Nc2ncc(Cl)c(-c3cc4ccccc4s3)n2)cc1)N1CCC(N2CCCC2)CC1  remaining binding (binding, competition with immobilised ligand; 1 µM): 50%
CN(C)c1nccc(-c2cnn3ncccc23)n1  remaining binding (binding; 1 µM): 100%
Cc1c[nH]c2nccc(Oc3c(F)cc(Nc4cc(Cl)nc(N)n4)cc3F)c12  remaining binding (cell-free assay, competition with immobilised ligand; 0.1 µM): 96%
C=CC(=O)N1CCC(C(=O)NCC(=O)N2CCN(c3nc(-c4cnc(N)nc4C(F)F)nc(N4CCOCC4)n3)CC2)CC1  remaining binding (binding, competition with immobilised ligand; 1 µM): 79%
CN(c1nccc(-c2cnn3ncccc23)n1)C1CC1  remaining binding (binding; 1 µM): 83%
N#Cc1ccccc1CSc1nnc2c(n1)[nH]c1ccccc12  remaining binding (binding, competition with immobilised ligand; 10 µM): 100%
CSc1cccnc1N1CCN(Cc2nc3ccccc3[nH]2)CC1  remaining binding (cell-free assay, competition with immobilised ligand; 1 µM): 77%
C[C@@H](c1ccc(-n2cnc3c(N)ncnc32)cc1)N1CCc2nn(C)c(Cc3ccccc3)c2C1=O  remaining binding (binding, competition with immobilised ligand; 0.1 µM): 74%
O=C(Nc1c[nH]nc1C(=O)NC1CCNCC1)c1cc(F)cc(F)c1  remaining binding (binding, competition with immobilised ligand; 1 µM): 70%
C[C@@H]1CCN(c2nccc(-c3cnn4ncccc34)n2)C1  remaining binding (binding; 1 µM): 100%
CN(C(=O)c1ccccc1)c1cc(N(C)c2ccc3c(c2)CCc2ccc(C(=O)NCCN4CCOCC4)cc2C3=O)ccc1F  remaining binding (cell-free assay, competition with immobilised ligand; 1 µM): 87%
O=C(c1ccc(Nc2ncc(Cl)c(-c3ccc(Cl)s3)n2)cc1)N1CCC(N2CCCC2)CC1  remaining binding (binding, competition with immobilised ligand; 1 µM): 45%
N[C@H]1CCN(c2nccc(-c3cnn4ncccc34)n2)C1  remaining binding (binding; 1 µM): 100%
